Experiments:
[1] = Pharmacokinetic study in healthy male subjects after oral desmopressin; format: in vivo; details: human, plasma, 0.4 mg
In short: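 Healthy male volunteers (n=6), fasted 9 h, received a single oral 0.4 mg dose (2×0.2 mg tablets). Plasma was spun at 3200 rpm for 10 min, stored at −20±5 °C, spiked with IS, extracted and quantified by positive-ESI MRM UPLC–MS/MS (HSS T3 column, 40 °C; LLOQ 1.01 pg/mL). Non-compartmental analysis.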

[2] = Processed sample stability; format: physicochemical; details: 45 h at 2-8 °C, UPLC-MS/MS, mean of n=6
In short: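 Processed-sample stability was tested at LQC and HQC in human plasma, six replicates per level: autosampler 48 h, wet extract 45 h, reinjection 24 h. Extracts were analysed by UPLC–MS/MS against a 9-point calibration of 1.01–200 pg/mL. Acceptance was accuracy within ±15% and precision ≤15% RSD.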

NC(=O)CC[C@@H]1NC(=O)[C@H](Cc2ccccc2)NC(=O)[C@H](Cc2ccc(O)cc2)NC(=O)CCSSC[C@@H](C(=O)N2CCC[C@H]2C(=O)N[C@H](CCCN=C(N)N)C(=O)NCC(N)=O)NC(=O)[C@H](CC(N)=O)NC1=O [desmopressin]
AUC(0-inf) [1]: 0.157 ± 0.051 ng·h/mL
AUC(0-t) [1]: 0.149 ± 0.046 ng·h/mL
Cmax [1]: 0.035 ± 0.0081 ng/mL
Tmax [1]: 1.4 ± 0.48 h
half-life [1]: 3.48 ± 0.5 h
level at 1.25 h [1]: 0.0361 ng/mL
Accuracy/stability (%), Process (wet extract) ([2]; spiked 3.05 pg/mL (LQC)): 94.84%
Accuracy/stability (%), Process (wet extract) ([2]; spiked 156.23 pg/mL (HQC)): 99.20%

— PMC5790683 (Journal of Pharmaceutical Analysis, 2013)
